Experiments:
Assay type in all cases: functional, organism-based
[1] = test system: Human immunodeficiency virus 1; experiment: Antiviral activity against HIV 1 RIN harboring integrase gene infected in MT-4 cells assessed as inhibition of virus-induced cytopathic effect by MTT assay; details: Human immunodeficiency virus 1, RIN, MT4
Procedure, shortened: (§1)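 MT-4 cells (RPMI 1640, 10% heat-inactivated FCS, 2 mM L-glutamine, 37°C, 5% CO2) infected with 100 to 300 CCID50 of virus, titrated on MT-4 cells. Fivefold serial drug dilutions were present during infection. Protection from viral CPE was read by MTT reduction to formazan, measured spectrophotometrically. IC50 is the concentration giving 50% protection.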

[2] = test system: Human immunodeficiency virus 1; experiment: Antiviral activity against HIV 1 NL4.3 integrase E92Q mutant infected in human MT-4 cells assessed as inhibition of virus-induced cytopathic effect by MTT assay; details: Human immunodeficiency virus 1, NL4.3, MT4; procedure, shortened: as §1
[3] = test system: Human immunodeficiency virus 1; experiment: Antiviral activity against HIV 1 NL4.3 integrase S230N mutant infected in human MT-4 cells assessed as inhibition of virus-induced cytopathic effect by MTT assay; details: Human immunodeficiency virus 1, NL4.3, MT4; procedure, shortened: as §1
[4] = test system: Human immunodeficiency virus 1; experiment: Antiviral activity against HIV 1 RIN harboring integrase gene infected in MT-4 cells assessed as inhibition of virus-induced cytopathic effect by MTT assay after 20 passages selected in presence of compound; details: Human immunodeficiency virus 1, RIN, MT4
[5] = test system: Human immunodeficiency virus 1; experiment: Antiviral activity against HIV 1 RIN HIV 1 RIN harboring integrase gene infected in MT-4 cells assessed as inhibition of virus-induced cytopathic effect by MTT assay after 60 passages selected in presence of compound; details: Human immunodeficiency virus 1, RIN, MT4; procedure, shortened: as §1
[6] = test system: Human immunodeficiency virus 1; experiment: Antiviral activity against HIV 1 NL4.3 assessed as inhibition of virus-induced cytopathic effect by MTT assay; details: Human immunodeficiency virus 1, NL4.3; procedure, shortened: as §1
[7] = test system: Human immunodeficiency virus 1; experiment: Antiviral activity against HIV 1 RIN HIV 1 RIN harboring integrase gene infected in MT-4 cells assessed as inhibition of virus-induced cytopathic effect by MTT assay after 40 passages selected in presence of compound; details: Human immunodeficiency virus 1, RIN, MT4; procedure, shortened: as §1
[8] = test system: Human immunodeficiency virus 1; experiment: Antiviral activity against HIV 1 NL4.3 harboring integrase L74M mutant infected in human MT-4 cells assessed as inhibition of virus-induced cytopathic effect by MTT assay; details: Human immunodeficiency virus 1, NL4.3, MT4; procedure, shortened: as §1
[9] = test system: Human immunodeficiency virus 1; experiment: Antiviral activity against HIV 1 3B harboring integrase E92Q S230N double mutant infected in MT-4 cells assessed as inhibition of virus-induced cytopathic effect by MTT assay selected after 20 passages in presence of compound; details: Human immunodeficiency virus 1, 3B, MT4; procedure, shortened: as §1
[10] = test system: Human immunodeficiency virus 1; experiment: Antiviral activity against HIV 1 3B infected in MT-4 cells assessed as inhibition of virus-induced cytopathic effect by MTT assay; details: Human immunodeficiency virus 1, 3B, MT4; procedure, shortened: as §1
[11] = test system: Human immunodeficiency virus 1; experiment: Antiviral activity against HIV 1 3B harboring integrase L34M mutant infected in MT-4 cells assessed as inhibition of virus-induced cytopathic effect by MTT assay selected after 40 passages in presence of compound; details: Human immunodeficiency virus 1, 3B, MT4; procedure, shortened: as §1
[12] = test system: Human immunodeficiency virus 1; experiment: Antiviral activity against HIV 1 3B harboring integrase E92Q, S230N and L34M triple mutant infected in MT-4 cells assessed as inhibition of virus-induced cytopathic effect by MTT assay selected after 60 passages in presence of compound; details: Human immunodeficiency virus 1, 3B, MT4; procedure, shortened: as §1
[13] = test system: Human immunodeficiency virus 1; experiment: Antiviral activity against HIV 1 3B infected in MT-4 cells assessed as inhibition of virus-induced cytopathic effect by MTT assay selected after 50 passages in presence of compound; details: Human immunodeficiency virus 1, 3B, MT4
Procedure, shortened: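 Selected strains came from serial passage of HIV-1(IIIB) in MT-4 cells, started at MOI 0.01 with drug at 0.005 µM. Cultures were checked for CPE every 3 to 4 days. Supernatant from CPE-positive cultures went onto fresh cells at equal or higher drug concentration; cultures without breakthrough were subcultured at the same concentration. Susceptibility was tested by the MT-4/MTT CPE assay.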

Structure (SMILES)	EC50 [1] [nM]	EC50 [2] [nM]	EC50 [3] [nM]	EC50 [4] [nM]	EC50 [5] [nM]	EC50 [6] [nM]	EC50 [7] [nM]	EC50 [8] [nM]	EC50 [9] [nM]	EC50 [10] [nM]	EC50 [11] [nM]	EC50 [12] [nM]	IC50 [13] [nM]
Cc1nnc(C(=O)NC(C)(C)c2nc(C(=O)NCc3ccc(F)cc3)c(O)c(=O)n2C)o1	6	15	9	10	68	5	25	7					
Cc1ccnc2c1NC(=O)c1cccnc1N2C1CC1 [NEVIRAPINE]	170				150		150		380	460	350	310	
CC(C)c1nc(CN(C)C(=O)N[C@H](C(=O)N[C@@H](Cc2ccccc2)C[C@H](O)[C@H](Cc2ccccc2)NC(=O)OCc2cncs2)C(C)C)cs1 [RITONAVIR]	43	58	90	39	41	130	42	60	69	55	69	60	
COc1cc2c(cc1Cc1cccc(Cl)c1F)c(=O)c(C(=O)O)cn2[C@H](CO)C(C)C	0.7	12	0.9	15	59	0.7	18	0.6	33	1	50	77	
COc1cccc2c1c(C(=O)/C=C(\O)C(=O)O)cn2Cc1ccc(F)cc1	440	660	490	520	2610	560	1080	320	1890	390	1860	3610	
Cc1cn([C@H]2C[C@H](N=[N+]=[N-])[C@@H](CO)O2)c(=O)[nH]c1=O [ZIDOVUDINE]	18	7	6	22	22	7	22	5	18	18	4	7	
O=C(NCc1ccc(F)cc1)c1nc(N2CCCCS2(=O)=O)c2cccnc2c1O	4	73	7	18	190	4	64	4	110	5	170	550	1100
c1cc(CN2CCCNCCNCCCNCC2)ccc1CN1CCCNCCNCCCNCC1 [PLERIXAFOR]	14			8	8		8		49	34	28	56	
